Experimental data of several laboratories.
Lines come from different studies, so protocols differ. pEC50: −log10 of the molar value. Values after ≈ are worked out from the molar mass of the structure shown.

Cc1ccc(-c2nc3ccccc3s2)cc1NC(=O)c1cc([N+](=O)[O-])c(N(C)C)cc1Cl
pEC50 (Leishmania mexicana; parasite growth; J774.A1; intracellular, amastigote): < 5.00

O=C1NC(=S)N/C1=C\c1ccc(-c2ccc(N(c3ccccc3)c3ccccc3)cc2)cc1
MBC (Staphylococcus epidermidis; microbial killing, broth dilution; ATCC12228): > 1000 µg/mL

C/C=C(/C)C(=O)O[C@@H]1[C@H](OC(C)=O)c2c(ccc3ccc(=O)oc23)OC1(C)C
inhibition (tubulin polymerisation, inhibitor; 10 µM): 24.8%

CC1(C)CC[C@]2(CO)CC[C@]3(C)C(=CC[C@@H]4[C@@]5(C)CC[C@@H]6O[C@H]([C@H](O)[C@@H](O)[C@H](O)CO)OC[C@@]6(C)[C@@H]5CC[C@]43C)[C@@H]2C1
inhibition (Leishmania mexicana; parasite growth, resazurin; 50 µM, amastigote): 98.7%

O=C1NC(=S)S/C1=C\c1c2ccccc2c(-c2ccc(N(c3ccccc3)c3ccccc3)cc2)c2ccccc12
MBC (Staphylococcus epidermidis; microbial killing, broth dilution; ATCC12228): > 1000 µg/mL

C[C@@H]1O[C@@H](C[C@@H]2OC[C@@]3(C)[C@@H]4CC[C@]5(C)[C@H](CC=C6[C@@H]7CC(C)(C)CC[C@]7(C(=O)O)CC[C@]65C)[C@@]4(C)CC[C@@H]3O2)[C@@H](O)[C@H](O)[C@@H]1O
inhibition (Leishmania mexicana; parasite growth, resazurin; 50 µM, amastigote): 99.2%

O=c1c(O[C@@H]2O[C@H](CO)[C@@H](O)[C@H](O)[C@H]2O)c(-c2ccc(O)cc2)oc2cc(O)cc(O)c12
inhibition (tubulin polymerisation, inhibitor; 10 µM): 21.2%

COC(=O)[C@]12CCC(C)(C)C[C@H]1C1=CC[C@@H]3[C@@]4(C)CC[C@@H]5O[C@H]([C@H](O)[C@@H](O)[C@H](O)[C@H](O)CO)OC[C@@]5(C)[C@@H]4CC[C@@]3(C)[C@]1(C)CC2
inhibition (Leishmania mexicana; parasite growth, resazurin; 50 µM, amastigote): 100%

COc1cc(-c2ccc(-c3ccc(C(=N)N)nc3)s2)cc(OC)c1OC
GI50 (HOP-62; cell growth or viability, SRB): 2790 nM

O=c1c(O)c(-c2ccc(O)cc2)oc2cc(O)cc(O)c12
inhibition (tubulin polymerisation, inhibitor; 10 µM): 15%

Cc1cc(Cl)c(Cl)cc1NC(=O)c1cc([N+](=O)[O-])c(F)cc1F
pEC50 (Leishmania mexicana; parasite growth; J774.A1; intracellular, amastigote): 6.47

O=C1NC(=S)S/C1=C\c1ccc(-c2ccc(N(c3ccccc3)c3ccccc3)cc2)cc1
MBC (Staphylococcus epidermidis; microbial killing, broth dilution; ATCC12228): 250 µg/mL (≈ 538 µM)

Cc1ccc(-c2nc3ccccc3s2)cc1NC(=O)c1cc([N+](=O)[O-])c(F)cc1F
pEC50 (Leishmania mexicana; parasite growth; J774.A1; intracellular, amastigote): 6.19

CC1(C)CC[C@]2(NC(=O)N3CCC[C@H]3CO)CC[C@]3(C)C(=CC[C@@H]4[C@@]5(C)CC[C@@H]6OC(C)(C)OC[C@@]6(C)[C@@H]5CC[C@]43C)[C@@H]2C1
inhibition (Leishmania mexicana; parasite growth, resazurin; 50 µM, amastigote): 95.8%

Cc1ccc(-c2nc3ccccc3s2)cc1NC(=O)c1cc([N+](=O)[O-])ccc1Cl
pEC50 (Leishmania mexicana; parasite growth; J774.A1; intracellular, amastigote): < 5.00

O=C1NC(=S)N/C1=C\c1ccc(-c2ccc(N(c3ccccc3)c3ccccc3)cc2)c2ccccc12
MBC (Staphylococcus epidermidis; microbial killing, broth dilution; ATCC12228): > 1000 µg/mL

O=c1cc(-c2ccc(O)c(O)c2)oc2cc(O)cc(O)c12
inhibition (tubulin polymerisation, inhibitor; 10 µM): 26.2%

O=C(O)CN1C(=O)/C(=C/c2c3ccccc3c(-c3ccc(N(c4ccccc4)c4ccccc4)cc3)c3ccccc23)NC1=S
MBC (Staphylococcus epidermidis; microbial killing, broth dilution; ATCC12228): > 1000 µg/mL

CC1(C)CC[C@]2(C(=O)OCN3C(=O)c4ccccc4C3=O)CC[C@]3(C)C(=CC[C@@H]4[C@@]5(C)CC[C@H](O)[C@@](C)(CO)[C@@H]5CC[C@]43C)[C@@H]2C1
inhibition (Leishmania mexicana; parasite growth, resazurin; 50 µM, amastigote): 98.6%

CC(=O)O[C@@H]1c2c(ccc3ccc(=O)oc23)OC(C)(C)[C@@H]1OC(=O)C1(C)OC1C (stereo partly drawn)
inhibition (tubulin polymerisation, inhibitor; 10 µM): 32.8%

CC1(C)CC[C@]2(CO)CC[C@]3(C)C(=CC[C@@H]4[C@@]5(C)CC[C@@H]6O[C@H]([C@H](O)[C@@H](O)[C@H](O)[C@H](O)CO)OC[C@@]6(C)[C@@H]5CC[C@]43C)[C@@H]2C1
inhibition (Leishmania mexicana; parasite growth, resazurin; 50 µM, amastigote): 99.1%

COC(=O)[C@]1(O)C[C@@H](O)[C@@H](O)[C@H](OC(=O)/C=C/c2ccc(O)c(O)c2)C1
inhibition (tubulin polymerisation, inhibitor; 10 µM): 16.9%

CC1(C)CC[C@]2(NC(=O)N[C@H]3C(O)O[C@H](CO)[C@@H](O)[C@@H]3O)CC[C@]3(C)C(=CC[C@@H]4[C@@]5(C)CC[C@@H]6OC(C)(C)OC[C@@]6(C)[C@@H]5CC[C@]43C)[C@@H]2C1 (stereo partly drawn)
inhibition (Leishmania mexicana; parasite growth, resazurin; 50 µM, amastigote): 97.2%

Nc1ncnc2c1ncn2[C@@H]1O[C@H](CO)[C@@H](O)[C@H]1O
inhibition (tubulin polymerisation, inhibitor; 10 µM): 17.9%
